pIC50: −log10 of the molar value. Activity calls are given as the source filed them.
What was measured:
Rattus norvegicus [1] = assay: Anticonvulsant activity in rat assessed as protection against maximal electric shock-induced seizures at 30 mg/kg, po measured after 0.5 hrs; type: functional, organism-based
Method in brief: (§1)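 Rats dosed ip or orally as 0.5% methylcellulose suspension; maximal electroshock at listed time. Protection = abolition of hindlimb tonic extension; 4 rats per group, scored protected/tested.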

Rattus norvegicus [2] = assay: Anticonvulsant activity in rat assessed as protection against maximal electric shock-induced seizures at 30 mg/kg, po measured after 1 hr; type: functional, organism-based; method in brief: as §1
Mus musculus [3] = assay: Anticonvulsant activity in mouse assessed as protection against maximal electric shock-induced seizures at 3 mg/kg, ip measured after 0.5 hrs; type: functional, organism-based
Method in brief: (§2)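 Mice dosed ip with suspension in 0.5% methylcellulose; maximal electroshock applied at the listed time after dosing. Protection = abolition of hindlimb tonic extension component of seizure; reported as animals protected/animals tested.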

Rattus norvegicus [4] = assay: Anticonvulsant activity in rat assessed as protection against maximal electric shock-induced seizures at 30 mg/kg, po measured after 2 hrs; type: functional, organism-based; method in brief: as §1
Rattus norvegicus [5] = assay: Anticonvulsant activity in rat assessed as protection against maximal electric shock-induced seizures at 30 mg/kg, po measured after 4 hrs; type: functional, organism-based; method in brief: as §1
Rattus norvegicus [6] = assay: Neurotoxicity in rat at 30 mg/kg, po after […] by rotarod test; type: toxicity, organism-based; details: in vivo
Rattus norvegicus [7] = assay: Neurotoxicity in rat at 30 mg/kg, po after 0.5 hrs by rotarod test; type: toxicity, organism-based; details: in vivo
Rattus norvegicus [8] = assay: Neurotoxicity in rat at 30 mg/kg, po after 1 hr by rotarod test; type: toxicity, organism-based; details: in vivo
Rattus norvegicus [9] = assay: Neurotoxicity in rat at 30 mg/kg, po after 2 hrs by rotarod test; type: toxicity, organism-based; details: in vivo
Rattus norvegicus [10] = assay: Neurotoxicity in rat at 30 mg/kg, po after 4 hrs by rotarod test; type: toxicity, organism-based; details: in vivo
Mus musculus [11] = assay: Anticonvulsant activity in mouse assessed as protection against maximal electric shock-induced seizures at 10 mg/kg, ip measured after 0.5 hrs; type: functional, organism-based; method in brief: as §2
Mus musculus [12] = assay: Anticonvulsant activity in mouse assessed as protection against maximal electric shock-induced seizures at 30 mg/kg, ip measured after 0.5 hrs; type: functional, organism-based; method in brief: as §2
Mus musculus [13] = assay: Anticonvulsant activity in mouse assessed as protection against maximal electric shock-induced seizures at 30 mg/kg, ip measured after 4 hrs; type: functional, organism-based; method in brief: as §2
Mus musculus [14] = assay: Neurotoxicity in mouse at 10 mg/kg, ip after 0.5 hrs by rotarod test; type: toxicity, organism-based; details: in vivo
Method in brief: (§3)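 Mice were dosed ip with compound suspended in 0.5% methylcellulose. Rotarod: a 1 in. knurled rod turning at 6 rpm. Neurotoxicity was scored as failure to stay on the rod for at least 1 min in each of three trials. Results are given as the number of animals affected out of the number tested.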

Mus musculus [15] = assay: Neurotoxicity in mouse at 3 mg/kg, ip after 0.5 hrs by rotarod test; type: toxicity, organism-based; details: in vivo; method in brief: as §3
Mus musculus [16] = assay: Anticonvulsant activity in mouse assessed as protection against subcutaneous pentylenetetrazol-induced seizures at 30 mg/kg, ip measured after 0.5 hrs; type: functional, organism-based
Method in brief: (§4)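 Mice dosed ip as 0.5% methylcellulose suspension; pentylenetetrazole 85 mg/kg in 0.9% NaCl injected subcutaneously into posterior midline, animals watched at least 30 min. Protection = no threshold seizure (single clonic spasm episode lasting ≥5 s); scored protected/tested.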

Mus musculus [17] = assay: Anticonvulsant activity in mouse assessed as protection against subcutaneous pentylenetetrazol-induced seizures at 30 mg/kg, ip measured after 4 hrs; type: functional, organism-based; method in brief: as §4
Mus musculus [18] = assay: Neurotoxicity in mouse at 30 mg/kg, ip after 0.5 hrs by rotarod test; type: toxicity, organism-based; details: in vivo; method in brief: as §3
Mus musculus [19] = assay: Neurotoxicity in mouse at 30 mg/kg, ip after 4 hrs by rotarod test; type: toxicity, organism-based; details: in vivo; method in brief: as §3
Mus musculus [20] = assay: Neurotoxicity in mouse at 100 mg/kg, ip after 0.5 hrs by rotarod test; type: toxicity, organism-based; details: in vivo; method in brief: as §3
Mus musculus [21] = assay: Neurotoxicity in mouse at 300 mg/kg, ip after 0.5 hrs by rotarod test; type: toxicity, organism-based; details: in vivo; method in brief: as §3
Rattus norvegicus [22] = assay: Anticonvulsant activity in rat assessed as protection against maximal electric shock-induced seizures at 30 mg/kg, po measured after […]; type: functional, organism-based
Vibrio harveyi [23] = assay: Mutagenicity in Vibrio harveyi BB7 assessed as number of colonies after 48 hrs (reference value: 13 to 14 no_unit); type: ADME, organism-based; details: in vivo
Method in brief: (§5)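 Vibrio harveyi mutagenicity test: test compound was added to exponentially growing cultures (A600 = 0.1, 30 °C) and grown to OD600 0.3–0.4. Then 5 × 10^6 cells were plated on BOSS agar with neomycin (final 100 µg/mL) and incubated 48 h at 30 °C. Neomycin-resistant colonies were counted. Triplicate; controls were water, DMSO and NQNO 40 ng/mL.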

Vibrio harveyi [24] = assay: Mutagenicity in Vibrio harveyi BB7X assessed as number of colonies after 48 hrs (reference value: 15 to 16 no_unit); type: ADME, organism-based; details: in vivo; method in brief: as §5
Vibrio harveyi [25] = assay: Mutagenicity in Vibrio harveyi BB7M assessed as number of colonies after 48 hrs (reference value: 13 to 14 no_unit); type: ADME, organism-based; details: in vivo; method in brief: as §5
Vibrio harveyi [26] = assay: Mutagenicity in Vibrio harveyi BB7XM assessed as number of colonies after 48 hrs (reference value: 14 no_unit); type: ADME, organism-based; details: in vivo; method in brief: as §5
Vibrio harveyi [27] = assay: Antimutagenic activity against Vibrio harveyi BB7 assessed as inhibition of NQNO-induced mutagenicity after 48 hrs; type: functional
Method in brief: (§6)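 V. harveyi cultures grown exponentially to A600 0.1 at 30 °C, exposed to test compound for 15 min, then to NQNO, and grown on to A600 0.3–0.4. 5 × 10⁶ cells plated on BOSS agar with neomycin (100, final). Neomycin-resistant colonies counted after 48 h at 30 °C. Result given as % inhibition of NQNO mutagenicity; three independent repeats.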

Vibrio harveyi [28] = assay: Antimutagenic activity against Vibrio harveyi BB7X assessed as inhibition of NQNO-induced mutagenicity after 48 hrs; type: functional; method in brief: as §6
Vibrio harveyi [29] = assay: Antimutagenic activity against Vibrio harveyi BB7M assessed as inhibition of NQNO-induced mutagenicity after 48 hrs; type: functional; method in brief: as §6
Vibrio harveyi [30] = assay: Antimutagenic activity against Vibrio harveyi BB7XM assessed as inhibition of NQNO-induced mutagenicity after 48 hrs; type: functional; method in brief: as §6
Mus musculus [31] = assay: Anticonvulsant activity in mouse assessed as protection against 6 Hz psychomotor seizure at 100 mg/kg, ip after 1 hr; type: functional, organism-based
Method in brief: (§7)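 Suspension in 0.5% methylcellulose given ip to mice; corneal stimulation with 0.2 ms monopolar rectangular pulses at 6 Hz for 3 s from a constant current device, mice restrained then released to observation cage. Protected if normal exploratory behaviour resumed within 10 s of stimulation. Scored as protected/tested, 4 mice per group.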

Mus musculus [32] = assay: Anticonvulsant activity in mouse assessed as protection against 6 Hz psychomotor seizure at 100 mg/kg, ip after 2 hrs; type: functional, organism-based; method in brief: as §7
Mus musculus [33] = assay: Anticonvulsant activity in mouse assessed as protection against 6 Hz psychomotor seizure at 100 mg/kg, ip after […]; type: functional, organism-based
Mus musculus [34] = assay: Anticonvulsant activity in mouse assessed as protection against 6 Hz psychomotor seizure at 100 mg/kg, ip after 4 hrs; type: functional, organism-based; method in brief: as §7
Mus musculus [35] = assay: Neurotoxicity in mouse at 100 mg/kg, ip after […] by rotarod test; type: toxicity, organism-based; details: in vivo
Mus musculus [36] = assay: Anticonvulsant activity in mouse assessed as protection against maximal electric shock-induced seizures at 100 mg/kg, ip measured after 4 hrs; type: functional, organism-based; method in brief: as §2
Mus musculus [37] = assay: Anticonvulsant activity in mouse assessed as protection against subcutaneous pentylenetetrazol-induced seizures at 100 mg/kg, ip measured after 4 hrs; type: functional, organism-based; method in brief: as §4
Mus musculus [38] = assay: Neurotoxicity in mouse at 100 mg/kg, ip after 4 hrs by rotarod test; type: toxicity, organism-based; details: in vivo; method in brief: as §3
Mus musculus [39] = assay: Neurotoxicity in mouse at 300 mg/kg, ip after 4 hrs by rotarod test; type: toxicity, organism-based; details: in vivo; method in brief: as §3
[40] = Displacement of [3H]D888 from rat cerebral cortex L-type calcium channel verapamil binding site; type: tissue-based
[41] = target: 5-hydroxytryptamine receptor 2B (Homo sapiens, UniProt P41595); assay: Displacement of [125I](+/-)DOI from human recombinant 5-HT2B receptor expressed in CHO cells; type: cell-based
Mus musculus [42] = assay: Neurotoxicity in mouse at 100 mg/kg, ip after 2 hrs by rotarod test; type: toxicity, organism-based; details: in vivo; method in brief: as §3
Mus musculus [43] = assay: Anticonvulsant activity in mouse assessed as protection against 6 Hz psychomotor seizure at 100 mg/kg, ip after 0.5 hrs; type: functional, organism-based; method in brief: as §7

Sequence of 5-hydroxytryptamine receptor 2B (P41595 whole entry): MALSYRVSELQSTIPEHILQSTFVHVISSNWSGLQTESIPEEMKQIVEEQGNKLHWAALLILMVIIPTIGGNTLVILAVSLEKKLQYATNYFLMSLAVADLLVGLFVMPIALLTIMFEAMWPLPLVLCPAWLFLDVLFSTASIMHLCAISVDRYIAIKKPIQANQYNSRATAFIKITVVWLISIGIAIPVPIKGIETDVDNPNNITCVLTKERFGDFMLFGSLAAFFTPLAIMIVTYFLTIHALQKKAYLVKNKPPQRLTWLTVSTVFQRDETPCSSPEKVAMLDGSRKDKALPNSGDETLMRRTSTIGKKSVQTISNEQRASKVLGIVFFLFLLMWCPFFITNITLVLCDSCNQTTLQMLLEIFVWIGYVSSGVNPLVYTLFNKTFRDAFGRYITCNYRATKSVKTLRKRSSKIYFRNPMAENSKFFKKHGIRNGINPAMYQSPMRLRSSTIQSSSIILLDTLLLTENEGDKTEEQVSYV

## CC[C@@H](CO)NCCOCCOc1c(C)cccc1C
Rattus norvegicus [1]
  Activity: inactive
Rattus norvegicus [2]
  Activity: inactive
Mus musculus [3]
  Activity: inactive
Rattus norvegicus [4]
  Activity: inactive
Rattus norvegicus [5]
  Activity: inactive
Rattus norvegicus [6]
  Activity: Non-toxic
Rattus norvegicus [7]
  Activity: Non-toxic
Rattus norvegicus [8]
  Activity: Non-toxic
Rattus norvegicus [9]
  Activity: Non-toxic
Rattus norvegicus [10]
  Activity: Non-toxic
Mus musculus [11]
  Activity: inactive
Mus musculus [12]
  Activity: Active
Mus musculus [13]
  Activity: inactive
Mus musculus [14]
  Activity: Non-toxic
Mus musculus [15]
  Activity: Non-toxic
Mus musculus [16]
  Activity: inactive
Mus musculus [17]
  Activity: inactive
Mus musculus [18]
  Activity: Non-toxic
Mus musculus [19]
  Activity: Non-toxic
Mus musculus [20]
  Activity: Toxic
Mus musculus [21]
  Activity: Toxic
Rattus norvegicus [22]
  Activity: inactive
Vibrio harveyi [23]
  Activity: 28
Vibrio harveyi [24]
  Activity: 27
Vibrio harveyi [25]
  Activity: 26
Vibrio harveyi [26]
  Activity: 22
Vibrio harveyi [27]
  inhibition (INH): 88%
Vibrio harveyi [28]
  inhibition (INH): 22%
Vibrio harveyi [29]
  inhibition (INH): 52%
Vibrio harveyi [30]
  inhibition (INH): 15%

## Cc1cccc(OCCOCCNC(C)CO)c1C (stereo not given)
Mus musculus [31]
  Activity: Active
Mus musculus [32]
  Activity: inactive
Mus musculus [33]
  Activity: Active
Mus musculus [34]
  Activity: inactive
Mus musculus [35]
  Activity: Toxic
Mus musculus [12]
  Activity: inactive
Mus musculus [13]
  Activity: inactive
Mus musculus [36]
  Activity: inactive
Mus musculus [16]
  Activity: inactive
Mus musculus [17]
  Activity: inactive
Mus musculus [37]
  Activity: inactive
Mus musculus [18]
  Activity: Non-toxic
Mus musculus [19]
  Activity: Non-toxic
Mus musculus [20]
  Activity: Toxic
Mus musculus [38]
  Activity: Non-toxic
Mus musculus [21]
  Activity: Toxic
Mus musculus [39]
  Activity: Non-toxic

## COc1ccc(CCN(C)CCCC(C#N)(c2cc(OC)c(OC)c(OC)c2)C(C)C)cc1OC (stereo not given) [GALLOPAMIL]
[40]
  pIC50: 7.82

## COc1cc(CC(C)N)c(OC)cc1I (racemic)
[41]
  pIC50: 8.60

## Cc1ccc(OCCNC(C)CO)c(C)c1 (stereo not given)
Mus musculus [31]
  Activity: inactive
Mus musculus [32]
  Activity: inactive
Mus musculus [42]
  Activity: Non-toxic
Mus musculus [43]
  Activity: inactive
Mus musculus [34]
  Activity: inactive
Mus musculus [38]
  Activity: Non-toxic

Source: ChEMBL document CHEMBL3774372, “Design, physico-chemical properties and biological evaluation of some new N-[(phenoxy)alkyl]- and N-{2-[2-(phenoxy)ethoxy]ethyl}aminoalkanols as anticonvulsant agents” (Bioorg Med Chem, 2016)
